# Calls of active or inactive are those of the source.
# Columns and labels:
# [1] = tested on: Escherichia coli; assay: Antibacterial activity against Escherichia coli assessed as growth inhibition at 100 umol/L after 8 hrs by ELISA plate reader analysis relative to control; type: functional; details: read-out: GI
# In short: (§1)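 Bacteria were seeded at 1×10^5 CFU/mL in LB, and compound was added to 100 µmol/L final. Compounds came from DMSO stock, with DMSO ≤1% (v/v) final. Cultures were shaken at 37 °C for 8 h and read at OD450. Inhibition % = (OD vehicle control − OD sample)/OD vehicle control × 100. Values are the mean of three independent experiments.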
# [2] = tested on: Bacillus subtilis; assay: Antibacterial activity against Bacillus subtilis assessed as growth inhibition at 100 umol/L after 8 hrs by ELISA plate reader analysis relative to control; type: functional; details: read-out: GI; in short: as §1
# [3] = tested on: Escherichia coli; assay: Antibacterial activity against Escherichia coli assessed as lowest concentration required to reduce growth by 1% after 8 hrs by ELISA plate reader analysis relative to control; type: functional
# In short: (§2)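 MBC was found by broth microdilution. Inocula of 1×10^5 CFU/mL in LB were shaken at 37 °C with a series of compound concentrations, then read at OD450. MBC was defined as the lowest concentration reducing growth by 1% versus the inoculum control. Three independent experiments were run.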
# [4] = tested on: Escherichia coli; assay: Downregulation of cysB gene expression in Escherichia coli at 50 umol/L after 8 hrs by real-time RT-PCR analysis relative to control; type: functional, organism-based
# In short: (§3)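 E. coli at 2×10^7 CFU/mL in LB was exposed to 50 µmol/L compound, or LB alone, for 8 h at 37 °C. Total RNA was then analysed by TaqMan real-time RT-PCR or semi-quantitative RT-PCR. Transcripts were normalised to gapA. Fold change is relative to time-matched medium-only cultures.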
# [5] = tested on: Escherichia coli; assay: Downregulation of cysB gene expression in Escherichia coli at 50 umol/L after 8 hrs by semi-quantitative RT-PCR analysis relative to control; type: functional, organism-based; in short: as §3
# [6] = tested on: Escherichia coli; assay: Downregulation of acrA gene expression in Escherichia coli at 50 umol/L after 8 hrs by real-time RT-PCR analysis relative to control; type: functional, organism-based; in short: as §3
# [7] = tested on: Escherichia coli; assay: Downregulation of acrA gene expression in Escherichia coli at 50 umol/L after 8 hrs by semi-quantitative RT-PCR analysis relative to control; type: functional, organism-based; in short: as §3
# [8] = tested on: Escherichia coli; assay: Downregulation of tsh gene expression in Escherichia coli at 50 umol/L after 8 hrs by real-time RT-PCR analysis relative to control; type: functional, organism-based; in short: as §3
# [9] = tested on: Escherichia coli; assay: Downregulation of IroD gene expression in Escherichia coli at 50 umol/L after 8 hrs by real-time RT-PCR analysis relative to control; type: functional, organism-based; in short: as §3
# [10] = tested on: Escherichia coli; assay: Downregulation of tsh gene expression in Escherichia coli at 50 umol/L after 8 hrs by semi-quantitative RT-PCR analysis relative to control; type: functional, organism-based; in short: as §3
# [11] = tested on: Escherichia coli; assay: Downregulation of IroD gene expression in Escherichia coli at 50 umol/L after 8 hrs by semi-quantitative RT-PCR analysis relative to control; type: functional, organism-based; in short: as §3
# [12] = tested on: Escherichia coli; assay: Upregulation of cysB gene expression in Escherichia coli at 50 umol/L after 8 hrs by real-time RT-PCR analysis relative to control; type: functional, organism-based; in short: as §3
# [13] = tested on: Escherichia coli; assay: Upregulation of cysB gene expression in Escherichia coli at 50 umol/L after 8 hrs by semi-quantitative RT-PCR analysis relative to control; type: functional, organism-based; in short: as §3
# [14] = tested on: Escherichia coli; assay: Upregulation of acrA gene expression in Escherichia coli at 50 umol/L after 8 hrs by real-time RT-PCR analysis relative to control; type: functional, organism-based; in short: as §3
# [15] = tested on: Escherichia coli; assay: Upregulation of acrA gene expression in Escherichia coli at 50 umol/L after 8 hrs by semi-quantitative RT-PCR analysis relative to control; type: functional, organism-based; in short: as §3
# [16] = tested on: Staphylococcus aureus; assay: Antibacterial activity against Staphylococcus aureus assessed as growth inhibition at 100 umol/L after 8 hrs by ELISA plate reader analysis relative to control; type: functional; details: read-out: GI; in short: as §1
# [17] = tested on: Staphylococcus aureus; assay: Antibacterial activity against Staphylococcus aureus assessed as lowest concentration required to reduce growth by 1% after 8 hrs by ELISA plate reader analysis relative to control; type: functional; in short: as §2
# [18] = tested on: Staphylococcus aureus; assay: Upregulation of hla gene expression in Staphylococcus aureus at 50 umol/L after 8 hrs by real-time RT-PCR analysis relative to control; type: functional, organism-based
# In short: (§4)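 S. aureus ATCC 25923 at 2×10^7 CFU/mL in LB was exposed to 50 µmol/L compound, or LB alone, for 8 h at 37 °C. Total RNA was analysed by TaqMan real-time RT-PCR or semi-quantitative RT-PCR, normalised to gyrB. Fold change is versus time-matched medium-only cultures, with data pooled from three experiments.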
# [19] = tested on: Staphylococcus aureus; assay: Upregulation of hla gene expression in Staphylococcus aureus at 50 umol/L after 8 hrs by semi-quantitative RT-PCR analysis relative to control; type: functional, organism-based; in short: as §4
# [20] = tested on: Staphylococcus aureus; assay: Upregulation of sbi gene expression in Staphylococcus aureus at 50 umol/L after 8 hrs by real-time RT-PCR analysis relative to control; type: functional, organism-based; in short: as §4
# [21] = tested on: Staphylococcus aureus; assay: Upregulation of sbi gene expression in Staphylococcus aureus at 50 umol/L after 8 hrs by semi-quantitative RT-PCR analysis relative to control; type: functional, organism-based; in short: as §4
# [22] = tested on: Staphylococcus aureus; assay: Upregulation of mecA gene expression in Staphylococcus aureus at 50 umol/L after 8 hrs by real-time RT-PCR analysis relative to control; type: functional, organism-based; in short: as §4
# [23] = tested on: Staphylococcus aureus; assay: Upregulation of mecA gene expression in Staphylococcus aureus at 50 umol/L after 8 hrs by semi-quantitative RT-PCR analysis relative to control; type: functional, organism-based; in short: as §4
# [24] = tested on: Staphylococcus aureus; assay: Downregulation of saeR gene expression in Staphylococcus aureus at 50 umol/L after 8 hrs by real-time RT-PCR analysis relative to control; type: functional, organism-based; in short: as §4
# [25] = tested on: Staphylococcus aureus; assay: Downregulation of saeR gene expression in Staphylococcus aureus at 50 umol/L after 8 hrs by semi-quantitative RT-PCR analysis relative to control; type: functional, organism-based; in short: as §4
# [26] = tested on: Bacillus subtilis; assay: Antibacterial activity against Bacillus subtilis assessed as lowest concentration required to reduce growth by 1% after 8 hrs by ELISA plate reader analysis relative to control; type: functional; in short: as §2
# [27] = tested on: Bacillus subtilis; assay: Downregulation of yqhC gene expression in Bacillus subtilis at 50 umol/L after 8 hrs by real-time RT-PCR analysis relative to control; type: functional, organism-based
# In short: as §4, with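 “B. subtilis” for “S. aureus”, “6051” for “25923”, “16sRNA.” for “gyrB.”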
# [28] = tested on: Bacillus subtilis; assay: Downregulation of yqhC gene expression in Bacillus subtilis at 50 umol/L after 8 hrs by semi-quantitative RT-PCR analysis relative to control; type: functional, organism-based
# In short: as §4, with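 “B. subtilis” for “S. aureus”, “6051” for “25923”, “16sRNA.” for “gyrB.”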
# [29] = tested on: Bacillus subtilis; assay: Downregulation of yhdP gene expression in Bacillus subtilis at 50 umol/L after 8 hrs by real-time RT-PCR analysis relative to control; type: functional, organism-based
# In short: as §4, with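 “B. subtilis” for “S. aureus”, “6051” for “25923”, “16sRNA.” for “gyrB.”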
# [30] = tested on: Bacillus subtilis; assay: Downregulation of yhdP gene expression in Bacillus subtilis at 50 umol/L after 8 hrs by semi-quantitative RT-PCR analysis relative to control; type: functional, organism-based
# In short: as §4, with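 “B. subtilis” for “S. aureus”, “6051” for “25923”, “16sRNA.” for “gyrB.”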
# [31] = tested on: Bacillus subtilis; assay: Downregulation of yhdT gene expression in Bacillus subtilis at 50 umol/L after 8 hrs by real-time RT-PCR analysis relative to control; type: functional, organism-based
# In short: as §4, with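 “B. subtilis” for “S. aureus”, “6051” for “25923”, “16sRNA.” for “gyrB.”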
# [32] = tested on: Bacillus subtilis; assay: Downregulation of yhdT gene expression in Bacillus subtilis at 50 umol/L after 8 hrs by semi-quantitative RT-PCR analysis relative to control; type: functional, organism-based
# In short: as §4, with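 “B. subtilis” for “S. aureus”, “6051” for “25923”, “16sRNA.” for “gyrB.”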
# [33] = tested on: Bacillus subtilis; assay: Downregulation of yqhB gene expression in Bacillus subtilis at 50 umol/L after 8 hrs by real-time RT-PCR analysis relative to control; type: functional, organism-based
# In short: as §4, with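 “B. subtilis” for “S. aureus”, “6051” for “25923”, “16sRNA.” for “gyrB.”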
# [34] = tested on: Bacillus subtilis; assay: Downregulation of yqhB gene expression in Bacillus subtilis at 50 umol/L after 8 hrs by semi-quantitative RT-PCR analysis relative to control; type: functional, organism-based
# In short: as §4, with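 “B. subtilis” for “S. aureus”, “6051” for “25923”, “16sRNA.” for “gyrB.”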
# [35] = tested on: Bacillus subtilis; assay: Downregulation of yugS gene expression in Bacillus subtilis at 50 umol/L after 8 hrs by real-time RT-PCR analysis relative to control; type: functional, organism-based
# In short: as §4, with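 “B. subtilis” for “S. aureus”, “6051” for “25923”, “16sRNA.” for “gyrB.”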
# [36] = tested on: Bacillus subtilis; assay: Downregulation of yugS gene expression in Bacillus subtilis at 50 umol/L after 8 hrs by semi-quantitative RT-PCR analysis relative to control; type: functional, organism-based
# In short: as §4, with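 “B. subtilis” for “S. aureus”, “6051” for “25923”, “16sRNA.” for “gyrB.”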
# [37] = tested on: Staphylococcus aureus; assay: Downregulation of mecA gene expression in Staphylococcus aureus at 50 umol/L after 8 hrs by real-time RT-PCR analysis relative to control; type: functional; in short: as §4
# [38] = tested on: Staphylococcus aureus; assay: Downregulation of mecA gene expression in Staphylococcus aureus at 50 umol/L after 8 hrs by semi-quantitative RT-PCR analysis relative to control; type: functional; in short: as §4
smiles,measurement,setting,value
O=C(N/N=C/c1cc([N+](=O)[O-])ccc1O)c1ccncc1,inhibition of growth at 100 µM,[1],41.8%
O=C(COc1ccc(Cl)cc1)N/N=C/c1cc(Br)ccc1O,inhibition of growth at 100 µM,[1],73.2%
same,inhibition of growth at 100 µM,[2],15.9%
same,MBC,[3],18.4 µM
same,Activity,[4],Active
same,Activity,[5],Active
same,Activity,[6],Active
same,Activity,[7],Active
same,Activity,[8],Active
same,Activity,[9],Active
same,Activity,[10],Active
same,Activity,[11],Active
O=C(O)[C@H](Cc1ccccc1)/N=C/c1ccccc1O,inhibition of growth at 100 µM,[1],22.7%
O=C(N/N=C/c1cc(Br)ccc1O)c1ccncc1,inhibition of growth at 100 µM,[1],95.8%
same,MBC,[3],3.2 µM
same,Activity,[12],Active
same,Activity,[13],Active
same,Activity,[14],Active
same,Activity,[15],Active
same,Activity,[8],Active
same,Activity,[9],Active
same,Activity,[10],Active
same,Activity,[11],Active
CC(C)(C)c1cc(/C=N/NC(=O)COc2ccc(Cl)cc2)c(O)c(C(C)(C)C)c1,inhibition of growth at 100 µM,[1],10.5%
same,inhibition of growth at 100 µM,[2],19.7%
COC(=O)[C@H](Cc1ccccc1)/N=C/c1ccccc1O,inhibition of growth at 100 µM,[1],14.6%
same,inhibition of growth at 100 µM,[2],4.21%
same,inhibition of growth at 100 µM,[16],86.9%
same,MBC,[17],13.8 µM
same,Activity,[18],Active
same,Activity,[19],Active
same,Activity,[20],Active
same,Activity,[21],Active
same,Activity,[22],Active
same,Activity,[23],Active
same,Activity,[24],Active
same,Activity,[25],Active
O=C(COc1ccc(Cl)cc1)N/N=C/c1cc([N+](=O)[O-])ccc1O,inhibition of growth at 100 µM,[2],96.4%
same,inhibition of growth at 100 µM,[16],1.39%
same,MBC,[26],2.8 µM
same,Activity,[27],Active
same,Activity,[28],Active
same,Activity,[29],Active
same,Activity,[30],Active
same,Activity,[31],Active
same,Activity,[32],Active
same,Activity,[33],Active
same,Activity,[34],Active
same,Activity,[35],Active
same,Activity,[36],Active
O=C(COc1ccc(Cl)cc1)N/N=C/c1ccccc1O,inhibition of growth at 100 µM,[1],0.23%
O=C(COc1ccc(Cl)cc1)N/N=C/c1ccc(OCc2ccccc2)c(OCc2ccccc2)c1,inhibition of growth at 100 µM,[1],17.6%
same,inhibition of growth at 100 µM,[2],6.21%
same,inhibition of growth at 100 µM,[16],99.5%
same,MBC,[17],1.4 µM
same,Activity,[18],Active
same,Activity,[19],Active
same,Activity,[20],Active
same,Activity,[21],Active
same,fold change (FC),[37],2
same,fold change (FC),[38],2

# Reference: ChEMBL document CHEMBL3421541, “Benzaldehyde Schiff bases regulation to the metabolism, hemolysis, and virulence genes expression in vitro and their structure-microbicidal activity relationship” (2015)
